Source: ChEMBL document CHEMBL3352055, “Synthesis and structure-activity relationship studies of small molecule disruptors of EWS-FLI1 interactions in Ewing's sarcoma” (J Med Chem, 2014)
Activity calls are given as the source filed them. The rule behind the calls is not given here.

Key:
[1] = Growth inhibition of human PANC1 cells after 3 days by WST1 assay; assay type: cell-based, PANC-1
How it was run: (§1)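 Cells plated at 5000–15000 per well in colorless medium. TC32 and TC71 grown in RPMI with 10% FBS and 1% HEPES; PANC1 in DMEM with 10% FBS. Compounds or DMSO vehicle added the day after plating. Viable cells measured by MTT or WST-1 after 3 days. GI50 from nonlinear regression.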

[2] = Growth inhibition of human TC71 cells harboring EWS-FLI1 fusion protein after 3 days by WST1 assay; assay type: functional; settings: TC-71, 72 h; how it was run: as §1
[3] = Growth inhibition of human TC32 cells harboring EWS-FLI1 fusion protein after 3 days by WST1 assay; assay type: functional; settings: TC-32, 72 h; how it was run: as §1
[4] = biological target: Friend leukemia integration 1 transcription factor (Proto-oncogene Fli-1)/RNA-binding protein EWS (Homo sapiens) (UniProt Q01844+Q01543); test: (§2) Inhibition of transcriptional activity of full-length EWS-FLI1 (unknown origin) expressed in COS7 cells by NR0B1-luciferase reporter gene assay; assay type: cell-based; settings: COS-7
How it was run: (§3)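 COS7 cells transiently co-transfected with an NR0B1 luciferase reporter carrying EWS-FLI1 binding sites plus full-length EWS-FLI1 or empty pCI-neo vector. Treated 1.5 h after transfection with 0.05–15 μM compound or DMSO. Luciferase read 20 h later, quadruplicate wells, mean ± SD. IC50 from sigmoidal dose–response fit.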

[5] = biological target: T1, Friend leukemia integration 1 transcription factor (Proto-oncogene Fli-1)/RNA-binding protein EWS (Homo sapiens, UniProt Q01543+Q01844); test: as §2; assay type: cell-based, COS-7; how it was run: as §3
T1 sequence (Q01844 whole entry): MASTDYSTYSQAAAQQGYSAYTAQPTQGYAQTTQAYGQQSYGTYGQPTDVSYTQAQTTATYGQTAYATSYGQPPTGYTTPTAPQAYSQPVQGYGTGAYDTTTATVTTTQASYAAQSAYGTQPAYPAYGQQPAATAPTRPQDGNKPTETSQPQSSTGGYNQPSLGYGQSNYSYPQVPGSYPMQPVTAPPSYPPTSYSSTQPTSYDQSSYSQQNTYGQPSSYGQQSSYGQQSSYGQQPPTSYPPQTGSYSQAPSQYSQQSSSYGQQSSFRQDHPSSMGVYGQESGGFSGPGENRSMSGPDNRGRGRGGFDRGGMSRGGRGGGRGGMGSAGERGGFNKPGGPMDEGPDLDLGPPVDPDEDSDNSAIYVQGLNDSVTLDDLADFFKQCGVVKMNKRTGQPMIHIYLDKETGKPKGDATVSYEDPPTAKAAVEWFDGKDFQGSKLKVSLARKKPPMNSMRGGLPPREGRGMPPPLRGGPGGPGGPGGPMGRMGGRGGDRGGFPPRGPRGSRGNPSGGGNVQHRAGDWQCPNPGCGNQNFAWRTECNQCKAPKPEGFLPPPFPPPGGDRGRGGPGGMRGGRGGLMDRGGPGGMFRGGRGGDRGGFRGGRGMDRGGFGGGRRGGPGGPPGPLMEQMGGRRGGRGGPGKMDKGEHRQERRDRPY
T1 sequence (Q01543 whole entry): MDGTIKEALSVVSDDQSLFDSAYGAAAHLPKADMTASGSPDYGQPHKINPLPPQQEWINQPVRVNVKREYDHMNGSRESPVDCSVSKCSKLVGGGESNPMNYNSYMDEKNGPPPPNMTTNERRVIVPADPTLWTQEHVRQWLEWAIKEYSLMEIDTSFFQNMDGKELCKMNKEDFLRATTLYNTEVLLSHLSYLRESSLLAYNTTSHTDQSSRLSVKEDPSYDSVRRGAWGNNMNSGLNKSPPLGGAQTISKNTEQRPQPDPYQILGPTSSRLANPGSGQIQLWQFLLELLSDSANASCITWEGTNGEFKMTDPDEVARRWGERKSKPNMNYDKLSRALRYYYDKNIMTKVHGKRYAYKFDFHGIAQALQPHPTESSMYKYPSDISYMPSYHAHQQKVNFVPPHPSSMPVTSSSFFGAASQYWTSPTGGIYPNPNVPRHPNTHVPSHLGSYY

[6] = Cytotoxicity against african green monkey COS7 cells after 48 hrs by WST1 assay; assay type: cell-based; settings: chlorocebus aethiops, cos-7, 48 h
How it was run: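 COS7 cells (monkey kidney, lacking EWS-FLI1) grown in DMEM with 10% FBS. Compound exposure for 48 h, with viability read by WST proliferation assay.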

[7] = biological target: T1, Friend leukemia integration 1 transcription factor (Proto-oncogene Fli-1)/RNA-binding protein EWS; test: Binding affinity to purified recombinant EWS-FLI1 (unknown origin) after 1 hr by colorimetric phosphatase assay; assay type: protein assay
How it was run: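 His-tagged EWS-FLI1 expressed in BL21 (1 mM IPTG, 2 h at 27 °C) and purified from inclusion bodies by Ni column with on-column refolding. Plates coated overnight with 20 nM protein and blocked with 4% BSA for 1 h at RT. Biotin conjugate (1–100 μM) incubated 1 h, then HRP-streptavidin 1:5000 for 1 h at RT. Phosphatase substrate read at 405 nm. BSA-coated wells used as control. Kd taken from the saturation curve.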

inhibition activity (qualitative call) [4]	IC50 [5] [µM]	Kd [7] [µM]	SMILES	GI50 at 72 h [1] [µM]	GI50 [2] [µM]	GI50 [3] [µM]	Activity [6]
			COc1ccc(C(=O)CC2(O)C(=O)Nc3ccccc32)cc1 (stereo not given)	> 10	> 10	> 10	
Active			COc1ccc(C(=O)CC2(OC)C(=O)N(C)c3c(Cl)ccc(Cl)c32)cc1 (stereo not given)	> 10	> 10	> 10	
			COc1ccc(C(=O)CC2(O)C(=O)Nc3cccc(Cl)c32)cc1 (stereo not given)	> 10	> 10	> 10	
			Nc1ccc(C(=O)CC2(O)C(=O)Nc3c(Cl)ccc(Cl)c32)cc1 (stereo not given)	> 10	> 10	> 10	
			COc1ccc(C(=O)CC2(O)C(=O)Nc3c(Cl)cccc32)cc1 (stereo not given)	> 10	> 10	> 10	
Dose-dependent effect	0.35		COc1ccc(C(=O)CC2(O)C(=O)Nc3c(Cl)ccc(Cl)c32)cc1 (stereo not given)	> 10	0.92	0.94	Non-toxic
			O=C(CC1(O)C(=O)Nc2c(Cl)ccc(Cl)c21)c1ccc(C(F)(F)F)cc1 (stereo not given)	11	6.9	2.9	
			COc1cccc(C(=O)CC2(O)C(=O)Nc3c(Cl)ccc(Cl)c32)c1 (stereo not given)	> 10	> 10	> 10	
			COc1ccc(C(=O)CC2(O)C(=O)Nc3cc(Cl)c(Cl)cc32)cc1 (stereo not given)	> 10	> 10	> 10	
inactive			COc1ccccc1C(=O)CC1(O)C(=O)Nc2c(Cl)ccc(Cl)c21 (stereo not given)	> 10	> 10	> 10	
inactive			COc1ccc(C(=O)CC2(OC)C(=O)Nc3c(Cl)ccc(Cl)c32)cc1 (stereo not given)	> 10	> 10	> 10	
	0.15		CN(C)c1ccc(C(=O)CC2(O)C(=O)Nc3c(Cl)ccc(Cl)c32)cc1 (stereo not given)	> 10	0.4	0.26	
			O=C(CC1(O)C(=O)Nc2c(Cl)ccc(Cl)c21)c1ccc(I)cc1 (stereo not given)	> 10	> 10	> 10	
			O=C(CC1(O)C(=O)Nc2c(Cl)ccc(Cl)c21)c1ccc(F)cc1 (stereo not given)	> 10	> 10	> 10	
			COc1ccc(C(=O)CC2(O)C(=O)Nc3c(Cl)ccc(Cl)c32)c(OC)c1OC (stereo not given)	> 10	4.4	2.7	
Active			CCOc1ccc(C(=O)CC2(O)C(=O)Nc3c(Cl)ccc(Cl)c32)cc1 (stereo not given)	> 10	3.57	2.7	
			CC(C)Oc1ccc(C(=O)CC2(O)C(=O)Nc3c(Cl)ccc(Cl)c32)cc1 (stereo not given)	> 10	> 10	> 10	

inhibition activity (qualitative call) [4]	IC50 [5] [µM]	Kd [7] [µM]	SMILES	GI50 at 72 h [1] [µM]	GI50 [2] [µM]	GI50 [3] [µM]	Activity [6]
			COc1ccc(C(=O)CC2(O)C(=O)Nc3ccc(Cl)cc32)cc1 (stereo not given)	> 10	> 10	> 10	
			COc1ccc(C(=O)CC2(O)C(=O)Nc3c(C)ccc(C)c32)cc1 (stereo not given)	> 10	> 10	> 10	
	0.18		CNc1ccc(C(=O)CC2(O)C(=O)Nc3c(Cl)ccc(Cl)c32)cc1 (stereo not given)	> 10	0.39	0.34	
			O=C(CC1(O)C(=O)Nc2c(Cl)ccc(Cl)c21)c1ccc(Oc2ccccc2)cc1 (stereo not given)	> 10	> 10	> 10	
			COc1ccc(C(=O)CC2(O)C(=O)N(c3ccccc3)c3c(Cl)ccc(Cl)c32)cc1 (stereo not given)	> 10	> 10	> 10	
			COc1ccc(C(=O)CC2(O)C(=O)Nc3c(F)ccc(F)c32)cc1 (stereo not given)	> 10	> 10	> 10	
		4.8	CN(C(=O)CCCCCNC(=O)CCCC[C@H]1SCC2NC(=O)NC21)c1ccc(C(=O)CC2(O)C(=O)Nc3c(Cl)ccc(Cl)c32)cc1 (stereo not given in full)				
Active			COc1ccc(C(=O)CC2(O)C(=O)Nc3c(Cl)ccc(Cl)c32)c(OC)c1 (stereo not given)	> 10	2.8	2.6	
			COc1cc(OC)cc(C(=O)CC2(O)C(=O)Nc3c(Cl)ccc(Cl)c32)c1 (stereo not given)	> 10	> 10	9	
	0.77		COc1ccc(C(=O)CC2(O)C(=O)Nc3c(OC)ccc(OC)c32)cc1 (stereo not given)	> 10	0.94	1	
			COc1cccc(C(=O)CC2(O)C(=O)Nc3c(Cl)ccc(Cl)c32)c1OC (stereo not given)	> 10	> 10	> 10	
			Cc1ccc(C(=O)CC2(O)C(=O)Nc3c(Cl)ccc(Cl)c32)cc1 (stereo not given)	> 10	> 10	> 10	
			O=C(CC1(O)C(=O)Nc2c(Cl)ccc(Cl)c21)c1ccccc1 (stereo not given)	> 10	> 10	> 10	
Active			COc1ccc(C(=O)CC2(O)C(=O)N(C)c3c(Cl)ccc(Cl)c32)cc1 (stereo not given)	> 10	> 10	2.2	
	0.33		CSc1ccc(C(=O)CC2(O)C(=O)Nc3c(Cl)ccc(Cl)c32)cc1 (stereo not given)	> 10	0.91	0.98	
			N#Cc1ccc(C(=O)CC2(O)C(=O)Nc3c(Cl)ccc(Cl)c32)cc1 (stereo not given)	> 10	> 10	> 10	
